The results in this text go back to ChEMBL document CHEMBL1133996, “The synthesis of pseudomycin C' via a novel acid promoted side-chain deacylation of pseudomycin A” (2001).

Converted amounts (≈) assume the structure as drawn.

Holding throughout (assay type): functional
The subject of test [1] is Mus musculus. Description: Effective dose administered intraperitoneally against Candida albicans infected mice. The following applies: ip. The procedure, abridged: (§1)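 C. albicans systemic infection in mice: 2 × 10^6 blastoconidia iv (0.1 mL, lateral tail vein). Dosed ip (0.2 mL) at 0, 4, 24 and 48 h post-infection at 20, 10 and 5.0 mg/kg, six mice per level, in 4.0% hydroxypropyl β cyclodextrin/sodium acetate pH 7.0/1.75% dextrose; vehicle-dosed infected controls (10). Morbidity/mortality followed 7 days; ED50 by Reed–Muench.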

The test system of a further test is Candida albicans. Description: Minimum inhibitory concentration tested in vitro against Candida albicans. The procedure, abridged:
(§2)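 Robotic broth microdilution: DMSO stocks diluted in broth to a starting 20 µg/mL, serial 2-fold dilutions. Yeasts grown on Sabouraud dextrose agar, 35°C, 24 h, suspended in saline and adjusted to 1 × 10^5 conidia/mL in Sabouraud dextrose broth (hemacytometer count).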

Another test relates to Aspergillus fumigatus. As to the kind of experiment: Minimum inhibitory concentration tested in vitro against Aspergillus fumigatus. The procedure, abridged: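 A. fumigatus broth microdilution: spores teased from mycelia grown on potato dextrose agar into 0.1% Tween 80/saline, adjusted to 1 × 10^5 spores/mL in Sabouraud broth. Compounds from DMSO, starting at 20 µg/mL, serial 2-fold dilutions.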

The next test concerns Cryptococcus neoformans. Description: Minimum inhibitory concentration tested in vitro against Cryptococcus neoformans. The procedure, abridged:
as §2

The subject of another test is Candida parapsilosis. As to the kind of experiment: Minimum inhibitory concentration tested in vitro against Candida parapsilosis. The procedure, abridged:
as §2

For another test, the system named is Histoplasma capsulatum. As to the kind of experiment: Minimum inhibitory concentration tested in vitro against Histoplasma capsulatum. The procedure, abridged:
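Robotic broth microdilution. Compounds dissolved in 100% DMSO, diluted in broth to start at 20 µg/mL in the first wells after inoculum, then serial 2-fold dilutions. Conidia suspended in saline and adjusted to 1 × 10^5 conidia/mL in Sabouraud dextrose broth. Incubated 48 h at 35 °C in ambient air. MIC = lowest concentration inhibiting 90–100% of visible growth vs untreated controls.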

The test system of test [2] is Mus musculus. Description: Effective dose against Candida albicans tested in infected mice on intraperitoneal administration. The following applies: ip. The procedure, abridged:
as §1

Where [3] appears, read: Candida albicans, read-out: MIC.
Setting [4] is: Aspergillus fumigatus, read-out: MIC.
Setting [5] is: Cryptococcus neoformans, read-out: MIC.
[6] abbreviates: Lodderomyces parapsilosis, read-out: MIC.
The mark [7] stands for this setting: Histoplasma capsulatum, read-out: MIC.

Usually ED50 stands for the dose at which the effect has come halfway, by size or by number of responders. Lower therefore signals an effect at a small dose. One may read the MIC as the smallest concentration in the dilution series that meets the test's criterion for growth inhibition. As to `C/C=C1/NC(=O)[C@H]([C@H](C)O)NC(=O)[C@H](CCN)NC(=O)[C@H](CCCCN)NC(=O)[C@H](CC(=O)O)NC(=O)[C@@H](CCN)NC(=O)[C@@H](NC(=O)CC(O)C(O)CCCCCCCCCCCC)COC(=O)[C@H]([C@H](O)CCl)NC(=O)[C@H]([C@H](O)C(=O)O)NC1=O` (stereo not given in full), in the test with Mus musculus [1], the ED50 was more than 5 mg/kg. The figures for the MIC in the test with Candida albicans (setting [3]), in the test on Aspergillus fumigatus (setting [4]) and in the test on Cryptococcus neoformans (setting [5]) were 0.078 µg/mL (≈ 0.0623 µM), 1.25 µg/mL (≈ 0.999 µM) and 0.02 µg/mL (≈ 0.016 µM), respectively.
With `C/C=C1/NC(=O)[C@H]([C@H](C)O)NC(=O)[C@H](CCN)NC(=O)[C@H](CCCCN)NC(=O)[C@H](CC(=O)O)NC(=O)[C@@H](CCN)NC(=O)[C@@H](NC(=O)C[C@@H](O)CCCCCCCCCCCCC)COC(=O)[C@H]([C@H](O)CCl)NC(=O)[C@H]([C@H](O)C(=O)O)NC1=O`, the minimum inhibitory concentration (MIC) turned out to be 5 µg/mL (≈ 4.05 µM) in the test with Candida parapsilosis (setting [6]); 5 µg/mL (≈ 4.05 µM) with Histoplasma capsulatum (setting [7]); 5 µg/mL (≈ 4.05 µM) in the test with Candida albicans (setting [3]); 20 µg/mL (≈ 16.2 µM) with Aspergillus fumigatus (setting [4]); 5 µg/mL (≈ 4.05 µM) with Cryptococcus neoformans (setting [5]).
`C/C=C1/NC(=O)[C@H]([C@H](C)O)NC(=O)[C@H](CCN)NC(=O)[C@H](CCCCN)NC(=O)[C@H](CC(=O)O)NC(=O)[C@@H](CCN)NC(=O)[C@@H](NC(=O)CCCCCCCCCCCCCCC)COC(=O)[C@H]([C@H](O)CCl)NC(=O)[C@H]([C@H](O)C(=O)O)NC1=O`: the minimum inhibitory concentration (MIC) in the test with Candida parapsilosis (setting [6]) was determined as 10 µg/mL (≈ 8.2 µM); in the test with Histoplasma capsulatum (setting [7]), 10 µg/mL (≈ 8.2 µM); with Candida albicans (setting [3]), 10 µg/mL (≈ 8.2 µM); in the test on Cryptococcus neoformans (setting [5]), 1.25 µg/mL (≈ 1.02 µM).
On to `C/C=C1/NC(=O)[C@H]([C@H](C)O)NC(=O)[C@H](CCN)NC(=O)[C@H](CCCCN)NC(=O)[C@H](CC(=O)O)NC(=O)[C@@H](CCN)NC(=O)[C@@H](NC(=O)CC(O)CCCCCCCCC)COC(=O)[C@H]([C@H](O)CCl)NC(=O)[C@H]([C@H](O)C(=O)O)NC1=O` (stereo not given in full), for which the MIC in the test with Candida albicans (setting [3]) was 10 µg/mL (≈ 8.48 µM); with Aspergillus fumigatus (setting [4]), more than 20 µg/mL; in the test on Cryptococcus neoformans (setting [5]), 1.25 µg/mL (≈ 1.06 µM).
As for `C/C=C1/NC(=O)[C@H]([C@H](C)O)NC(=O)[C@H](CCN)NC(=O)[C@H](CCCCN)NC(=O)[C@H](CC(=O)O)NC(=O)[C@@H](CCN)NC(=O)[C@@H](NC(=O)C[C@H](O)CCCCCCCCCCCCC)COC(=O)[C@H]([C@H](O)CCl)NC(=O)[C@H]([C@H](O)C(=O)O)NC1=O` (stereo in doubt; form 1), the MIC in the test on Candida parapsilosis (setting [6]) is 0.039 µg/mL (≈ 0.0316 µM); in the test on Histoplasma capsulatum (setting [7]), 0.156 µg/mL (≈ 0.126 µM); with Candida albicans (setting [3]) it was 0.039 µg/mL (≈ 0.0316 µM); in the test with Aspergillus fumigatus, 0.312 µg/mL (≈ 0.252 µM); with Cryptococcus neoformans (setting [5]), less than 0.01 µg/mL.
`C/C=C1/NC(=O)[C@H]([C@H](C)O)NC(=O)[C@H](CCN)NC(=O)[C@H](CCCCN)NC(=O)[C@H](CC(=O)O)NC(=O)[C@@H](CCN)NC(=O)[C@@H](NC(=O)C[C@H](O)CCCCCCCCCCCCC)COC(=O)[C@H]([C@H](O)CCl)NC(=O)[C@H]([C@H](O)C(=O)O)NC1=O` (stereo in doubt; form 2): the minimal inhibitory concentration (MIC) with Candida parapsilosis was found to be 0.02 µg/mL (≈ 0.0162 µM); against Histoplasma capsulatum, 0.156 µg/mL (≈ 0.126 µM); in the test with Candida albicans it was 0.039 µg/mL (≈ 0.0316 µM); in the test on Aspergillus fumigatus it was 0.625 µg/mL (≈ 0.506 µM).
In the test on Mus musculus [1], `C/C=C1/NC(=O)[C@H]([C@H](C)O)NC(=O)[C@H](CCN)NC(=O)[C@H](CCCCN)NC(=O)[C@H](CC(=O)O)NC(=O)[C@@H](CCN)NC(=O)[C@@H](NC(=O)CC(O)CCCCCCCCCCC)COC(=O)[C@H]([C@H](O)CCl)NC(=O)[C@H]([C@H](O)C(=O)O)NC1=O` (stereo not given in full) displayed a 50% effective dose (ED50) of 3.5 mg/kg. Also, the MIC came out at 0.156 µg/mL (≈ 0.129 µM) in the test on Candida albicans (setting [3]), 10 µg/mL (≈ 8.28 µM) with Aspergillus fumigatus (setting [4]) and 0.02 µg/mL (≈ 0.0166 µM) with Cryptococcus neoformans (setting [5]).
Regarding `C/C=C1/NC(=O)[C@H]([C@H](C)O)NC(=O)[C@H](CCN)NC(=O)[C@H](CCCCN)NC(=O)[C@H](CC(=O)O)NC(=O)[C@@H](CCN)NC(=O)[C@@H](NC(=O)CC(O)CCCCCCCCCCCCC)COC(=O)[C@H]([C@H](O)CCl)NC(=O)[C@H]([C@H](O)C(=O)O)NC1=O` (stereo in doubt; form 1), the minimum inhibitory concentration (MIC) in the test with Candida parapsilosis (setting [6]) was 0.156 µg/mL (≈ 0.126 µM); with Histoplasma capsulatum (setting [7]), 0.312 µg/mL (≈ 0.252 µM); with Candida albicans (setting [3]), 0.156 µg/mL (≈ 0.126 µM); with Aspergillus fumigatus (setting [4]), 1.25 µg/mL (≈ 1.01 µM); in the test on Cryptococcus neoformans (setting [5]), less than 0.01 µg/mL.
Compound `C/C=C1/NC(=O)[C@H]([C@H](C)O)NC(=O)[C@H](CCN)NC(=O)[C@H](CCCCN)NC(=O)[C@H](CC(=O)O)NC(=O)[C@@H](CCN)NC(=O)[C@@H](NC(=O)CC(O)C(O)CCCCCCCCCC)COC(=O)[C@H]([C@H](O)CCl)NC(=O)[C@H]([C@H](O)C(=O)O)NC1=O` (stereo not given in full) returned a 50% effective dose (ED50) in the test with Mus musculus [2] of 7.1 mg/kg. The MIC with Candida albicans (setting [3]) turned out to be 0.625 µg/mL (≈ 0.511 µM); in the test with Aspergillus fumigatus (setting [4]), 10 µg/mL (≈ 8.17 µM); in the test with Cryptococcus neoformans (setting [5]), 0.078 µg/mL (≈ 0.0637 µM).
In the case of `C/C=C1/NC(=O)[C@H]([C@H](C)O)NC(=O)[C@H](CCN)NC(=O)[C@H](CCCCN)NC(=O)[C@H](CC(=O)O)NC(=O)[C@@H](CCN)NC(=O)[C@@H](NC(=O)CC(O)CCCCCCCCCCCCC)COC(=O)[C@H]([C@H](O)CCl)NC(=O)[C@H]([C@H](O)C(=O)O)NC1=O` (stereo in doubt; form 2), the ED50 in the test on Mus musculus [1] came out at 2.5 mg/kg. Further, the MIC amounted to 0.156 µg/mL (≈ 0.126 µM) in the test with Candida albicans, 0.625 µg/mL (≈ 0.506 µM) in the test on Aspergillus fumigatus and 0.005 µg/mL (≈ 0.00405 µM) with Cryptococcus neoformans.
For `C/C=C1/NC(=O)[C@H]([C@H](C)O)NC(=O)[C@H](CCN)NC(=O)[C@H](CCCCN)NC(=O)[C@H](CC(=O)O)NC(=O)[C@@H](CCN)NC(=O)[C@@H](NC(=O)CC(O)C(O)CCCCCCCCCCC)COC(=O)[C@H]([C@H](O)CCl)NC(=O)[C@H]([C@H](O)C(=O)O)NC1=O` (stereo not given in full), the MIC in the test on Candida albicans (setting [3]) is 2.5 µg/mL (≈ 2.02 µM); in the test with Aspergillus fumigatus (setting [4]), more than 20 µg/mL; with Cryptococcus neoformans (setting [5]), 1.25 µg/mL (≈ 1.01 µM).
